37 variants from the RNAGym collection of RNA variant scans (doi:10.1126/science.aae0568) can be followed below.

Variants at the floor of the assay were thinned out. Bounds are passed on as bounds.

B1: tRNA (parent)
chain: GUUCCGUUGGCGUAAUGGUAACGCGUCUCCCUCCUAAGGAGAAGACUGCGGGUUCGAGUCCCGUACGGAACG

In the data set the parent is B1. Description: yeast fitness relative to wild type (ratio to wild type); higher = fitter; tRNA-Arg(CCU), competitive growth, 37 C, YPD. Put shortly:
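Gene amplicons from the start population and from each of six end populations were read by 100-nucleotide paired-end sequencing. Those end populations came from pooled Saccharomyces cerevisiae strains carrying tRNA-Arg(CCU) gene variants at the native locus, competed in YPD at 37°C for 24 hours. Fitness relative to wild type was worked out from changes in genotype frequencies. Genotypes needed ≥ 100 starting reads, and estimates < 0.5 were set to 0.5.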
As to GUUCCGUUGGCGUAAUGGUAACGCGUCUCCCUCCUAAGGAGAAGACUGCGGGUUCGAGUCCCGCAUGGAACG [U64C C66U], the yeast fitness worked out at 0.958.
To GUUCCGUUGGCGUAAUGGUAACGCGUCUCCCUCCUAAGGAGAAGACUGCGGGUUCGAGUCCCGCACGAAACG [U64C G68A] belongs 0.979; to GUUCCGUUGGCGUAAUGGUAACGCGUCUCCCUCCUAAGGAGAAGACUGCGGGUUCGAGUCCCGCACGCAACG [U64C G68C], 0.978.
To GUUCCGUUGGCGUAAUGGUAACGCGUCUCCCUCCUAAGGAGAAGACUGCGGGUUCGAGUCCUCUACGGACCG [C62U G63C A70C] belongs not above 0.5; to GUUCCGUUGGCGUAAUGGUAACGCGUCUCCCUCCUAAGGAGAAGACUGCGGGUUCGAGUCUCGUGCGAAACG [C61U A65G G68A], 0.705; to GUUCCGUUGGCGUAAUGGUAACGCGUCUCCCUCCUAAGGAGAAGACUGCGGGUUCGAGUCCUGUACGCGACG [C62U G68C A69G], 0.567.
With GUUCCGUUGGCGUAAUGGUAACGCGUCUCCCUCCUAAGGAGAAGACUGCGGGUUCGAGUCCCAUACGGUACG [G63A A69U], the yeast fitness stood at 0.856.
Under GUUCCGUUGGCGUAAUGGUAACGCGUCUCCCUCCUAAGGAGAAGACUGCGGGUUCGAGUCUCGUACAGAACG [C61U G67A] stands 0.649.
Under GUUCCGUUGGCGUAAUGGUAACGCGUCUCCCUCCUAAGGAGAAGACUGCGGGUUCGAGUCUCGUACUGAACG [C61U G67U] stands 0.86; under GUUCCGUUGGCGUAAUGGUAACGCGUCUCCCUCCUAAGGAGAAGACUGCGGGUUCGAGUCCCCUUCGGAUCG [G63C A65U A70U], 0.558; under GUUCCGUUGGCGUAAUGGUAACGCGUCUCCCUCCUAAGGAGAAGACUGCGGGUUCGAGUCCCCUUCGGAACG [G63C A65U], 0.735.
Turning to GUUCCGUUGGCGUAAUGGUAACGCGUCUCCCUCCUAAGGAGAAGACUGCGGGUUCGAGUCUCCUACGGAACG [C61U G63C], the yeast fitness came to 0.565.
Under GUUCCGUUGGCGUAAUGGUAACGCGUCUCCCUCCUAAGGAGAAGACUGCGGGUUCGAGUCCCGAUCGGAUCG [U64A A65U A70U] stands 0.601; under GUUCCGUUGGCGUAAUGGUAACGCGUCUCCCUCCUAAGGAGAAGACUGCGGGUUCGAGUCCUGUACGAAACG [C62U G68A], 0.838; under GUUCCGUUGGCGUAAUGGUAACGCGUCUCCCUCCUAAGGAGAAGACUGCGGGUUCGAGUCCAGUUCGGAUCG [C62A A65U A70U], 0.531.
Under GUUCCGUUGGCGUAAUGGUAACGCGUCUCCCUCCUAAGGAGAAGACUGCGGGUUCGAGUCCAGUCCGGAACG [C62A A65C] stands 0.766; under GUUCCGUUGGCGUAAUGGUAACGCGUCUCCCUCCUAAGGAGAAGACUGCGGGUUCGAGUCCCGCACGGAGCG [U64C A70G], 0.844.
Take GUUCCGUUGGCGUAAUGGUAACGCGUCUCCCUCCUAAGGAGAAGACUGCGGGUUCGAGUCCCGCACGGAUCG [U64C A70U]: the yeast fitness turned out to be 0.953.
Under GUUCCGUUGGCGUAAUGGUAACGCGUCUCCCUCCUAAGGAGAAGACUGCGGGUUCGAGUCCCCUACGGCACG [G63C A69C] stands 0.629; under GUUCCGUUGGCGUAAUGGUAACGCGUCUCCCUCCUAAGGAGAAGACUGCGGGUUCGAGUCCCCUACGGUACG [G63C A69U], 0.709.
To GUUCCGUUGGCGUAAUGGUAACGCGUCUCCCUCCUAAGGAGAAGACUGCGGGUUCGAGUCCGGUUCGGUACG [C62G A65U A69U] belongs 0.535.
To GUUCCGUUGGCGUAAUGGUAACGCGUCUCCCUCCUAAGGAGAAGACUGCGGGUUCGAGUCCUGUACGGUACG [C62U A69U] belongs 0.955.
Consider GUUCCGUUGGCGUAAUGGUAACGCGUCUCCCUCCUAAGGAGAAGACUGCGGGUUCGAGUCCGGUAAGGAACG [C62G C66A], for which the yeast fitness is not above 0.5.
For the variant GUUCCGUUGGCGUAAUGGUAACGCGUCUCCCUCCUAAGGAGAAGACUGCGGGUUCGAGUCCGGUAGGGAACG [C62G C66G], the yeast fitness came to 0.553.
Take GUUCCGUUGGCGUAAUGGUAACGCGUCUCCCUCCUAAGGAGAAGACUGCGGGUUCGAGUCCUGUAGGGAGCG [C62U C66G A70G]: the yeast fitness worked out at 0.574.
Under GUUCCGUUGGCGUAAUGGUAACGCGUCUCCCUCCUAAGGAGAAGACUGCGGGUUCGAGUCUCGUACGGUACG [C61U A69U] stands 1.02.
Under GUUCCGUUGGCGUAAUGGUAACGCGUCUCCCUCCUAAGGAGAAGACUGCGGGUUCGAGUCCCAUCCGGAACG [G63A A65C] stands 0.942; under GUUCCGUUGGCGUAAUGGUAACGCGUCUCCCUCCUAAGGAGAAGACUGCGGGUUCGAGUCCCAUACCGAACG [G63A G67C], 0.707.
To GUUCCGUUGGCGUAAUGGUAACGCGUCUCCCUCCUAAGGAGAAGACUGCGGGUUCGAGUCUCGAACGGAACG [C61U U64A] belongs 0.606; to GUUCCGUUGGCGUAAUGGUAACGCGUCUCCCUCCUAAGGAGAAGACUGCGGGUUCGAGUCUCGCACGGAACG [C61U U64C], 0.902.
Take GUUCCGUUGGCGUAAUGGUAACGCGUCUCCCUCCUAAGGAGAAGACUGCGGGUUCGAGUCCUGUAGGGAACG [C62U C66G]: the yeast fitness came to 0.731.
To GUUCCGUUGGCGUAAUGGUAACGCGUCUCCCUCCUAAGGAGAAGACUGCGGGUUCGAGUCCUGUAAGGAACG [C62U C66A] belongs 0.686; to GUUCCGUUGGCGUAAUGGUAACGCGUCUCCCUCCUAAGGAGAAGACUGCGGGUUCGAGUCCUGUACGGGUCG [C62U A69G A70U], 0.648.
Regarding GUUCCGUUGGCGUAAUGGUAACGCGUCUCCCUCCUAAGGAGAAGACUGCGGGUUCGAGUCUCGUACGGGCCG [C61U A69G A70C], the yeast fitness turned out to be 0.923.
As for GUUCCGUUGGCGUAAUGGUAACGCGUCUCCCUCCUAAGGAGAAGACUGCGGGUUCGAGUCCUGUACGGAUCG [C62U A70U], the yeast fitness stood at 0.996.
Under GUUCCGUUGGCGUAAUGGUAACGCGUCUCCCUCCUAAGGAGAAGACUGCGGGUUCGAGUCCCUUACGGAACG [G63U] stands 0.825; under GUUCCGUUGGCGUAAUGGUAACGCGUCUCCCUCCUAAGGAGAAGACUGCGGGUUCGAGUCCCCUACGGAACG [G63C], 0.812.
